The source made the active and inactive calls. The rule behind the calls is not given here.
Assays:
A549 [1] = test: Cytotoxicity against human A549 cells after 72 hrs by MTT assay; assay type: functional; conditions: A549, 72 h, read-out: ED50 (the source's name)
Summary of the method: (§1)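 Cells were grown in RPMI-1640 with 10% FBS at 37 °C under humidified 5% CO2 and seeded at 1 × 10^4 cells/well with compounds for 72 h. MTT (5 mg/mL stock) was then added for 4 h at 37 °C. Formazan was solubilized with acidic SDS (0.02 N HCl in 20% SDS), and absorbance was read at 570 nm against a 620 nm reference.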

P388 [2] = test: Cytotoxicity against mouse P388 cells after 72 hrs by MTT assay; assay type: functional; conditions: P388, 72 h, read-out: ED50 (the source's name); summary of the method: as §1
P388 [3] = test: Cytotoxicity against mouse P388 cells at 40 uM after 72 hrs by MTT assay; assay type: functional, cell-based
A549 [4] = test: Cytotoxicity against human A549 cells at 40 uM after 72 hrs by MTT assay; assay type: functional, cell-based

SMILES | EC50 (A549 [1]) | EC50 (P388 [2]) | Activity (P388 [3]) | Activity (A549 [4])
COc1cc([C@@H]2c3cc4c(cc3[C@@H](O[C@@H]3O[C@@H]5CO[C@@H](C)O[C@H]5[C@H](O)[C@H]3O)[C@H]3COC(=O)[C@H]23)OCO4)cc(OC)c1O [ETOPOSIDE] | 3.76 µM |  |  | 
CC1(C)CC[C@]2(C(=O)O)CC[C@]3(C)C(=CC[C@@H]4[C@]56CC[C@@](O)(OC5)C(C)(C)[C@@H]6CC[C@]43C)[C@@H]2C1 [LANTANOLIC ACID] | 26.5 µM | 24 µM |  | 
CC(=O)[C@@H]1CC[C@]2(C(=O)O)CC[C@]3(C)[C@H](CC[C@@H]4[C@@]5(C)CCC(=O)C(C)(C)[C@@H]5[C@H](O)C[C@]43C)[C@@H]12 |  |  | inactive | inactive
C=C(C)[C@@H]1CC[C@]2(C(=O)O)CC[C@]3(C)[C@H](CC[C@@H]4[C@]56CC[C@@](O)(OC5)C(C)(C)[C@@H]6CC[C@]43C)[C@@H]12 | 29.9 µM | 22.3 µM |  | 
C=C(C)[C@@H]1CC[C@]2(C(=O)O)CC[C@]3(C)[C@@H](CC[C@@H]4[C@@]5(C)CCC(=O)C(C)(C)[C@@H]5[C@H](O)C[C@]43C)[C@@H]12 | ≥ 40 µM | 32.7 µM |  | 
CC(=O)OC[C@]12CC[C@@H](O)C(C)(C)C1CC[C@]1(C)[C@@H]2CC=C2[C@@H]3CC(C)(C)CC[C@]3(C(=O)O)CC[C@]21C (stereo not given in full) | 13.3 µM | 28.2 µM |  | 
CC1(C)CC[C@]2(C(=O)O)CC[C@]3(C)C(=CC[C@@H]4[C@@]5(C)CCC(=O)C(C)(C)[C@@H]5[C@H](O)C[C@]43C)[C@@H]2C1 | 33.5 µM | 18.5 µM |  | 
C=C(CO)[C@@H]1CC[C@]2(C(=O)O)CC[C@]3(C)[C@H](CC[C@@H]4[C@@]5(C)CCC(=O)C(C)(C)[C@@H]5[C@H](O)C[C@]43C)[C@@H]12 |  |  | inactive | inactive
